According to ChEMBL document CHEMBL1127376, “Agents combining thromboxane receptor antagonism with thromboxane synthase inhibition: [[[2-(1H-imidazol-1-yl)ethylidene]amino]oxy]alkanoic acids” (J Med Chem, 1994):

Experiments:
[1] = target: T1, Thromboxane A2 receptor (Homo sapiens, UniProt P21731); assay: In vitro thromboxane-A2 receptor binding affinity to displace by 50% [3H]-SQ 29548 binding from washed human platelets
T1 sequence (P21731 whole entry): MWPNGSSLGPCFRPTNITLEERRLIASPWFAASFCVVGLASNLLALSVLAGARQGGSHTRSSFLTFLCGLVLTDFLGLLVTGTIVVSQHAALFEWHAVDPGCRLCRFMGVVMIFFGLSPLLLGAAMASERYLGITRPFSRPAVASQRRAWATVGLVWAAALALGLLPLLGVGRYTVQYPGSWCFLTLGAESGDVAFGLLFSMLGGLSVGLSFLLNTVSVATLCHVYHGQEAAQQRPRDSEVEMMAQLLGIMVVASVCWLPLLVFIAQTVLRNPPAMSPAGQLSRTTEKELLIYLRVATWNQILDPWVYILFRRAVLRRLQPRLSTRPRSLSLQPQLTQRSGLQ

[2] = target: T2, Thromboxane-A synthase (Rattus norvegicus) (UniProt P49430); assay: Tested for the in vitro inhibition of thromboxane-A2 synthase in rat whole blood during clotting at 37 degrees Celsius at >1 uM; type: tissue-based
T2 sequence (whole entry): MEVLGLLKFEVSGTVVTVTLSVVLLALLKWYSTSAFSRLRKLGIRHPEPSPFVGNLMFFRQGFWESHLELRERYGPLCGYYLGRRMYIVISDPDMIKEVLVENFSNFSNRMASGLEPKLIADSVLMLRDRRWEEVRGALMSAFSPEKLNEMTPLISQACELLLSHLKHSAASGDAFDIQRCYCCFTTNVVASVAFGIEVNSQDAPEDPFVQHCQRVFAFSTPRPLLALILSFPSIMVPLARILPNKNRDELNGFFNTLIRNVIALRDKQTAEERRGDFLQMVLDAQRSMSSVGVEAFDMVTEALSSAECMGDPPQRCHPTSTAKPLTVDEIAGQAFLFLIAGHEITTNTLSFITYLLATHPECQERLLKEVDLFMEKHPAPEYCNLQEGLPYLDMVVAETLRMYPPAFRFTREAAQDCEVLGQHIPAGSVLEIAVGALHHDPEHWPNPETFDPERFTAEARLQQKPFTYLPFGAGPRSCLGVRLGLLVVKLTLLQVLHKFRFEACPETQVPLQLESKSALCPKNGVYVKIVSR
In short: (§1)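 Rat whole blood allowed to clot 1 h at 37 °C with test agent, then spun for serum, stored -20 °C. Serum TxB2 measured by RIA with [3H]TxB2 and rabbit antiserum, incubated 16–24 h at 4 °C, charcoal separation, scintillation counting.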

[3] = target: T3, Thromboxane-A synthase (Rattus norvegicus, UniProt P49430); assay: In vitro inhibition of thromboxane-A2 synthase in rat whole blood during clotting at 37 degrees Centigrade; type: tissue-based; in short: as §1
T3 sequence (P49430 whole entry): T2 sequence (whole entry)

[4] = species: Homo sapiens; assay: Tested in vitro for the umolar concentration required to inhibit U-46,619-induced platelet aggregation in human platelet rich plasma (PRP); type: functional
In short: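 Citrated human blood (3.8%, 9:1), PRP by centrifugation. PRP preincubated 5 min at 37 °C with vehicle or compound, then challenged with a submaximal U46619 concentration chosen from a concentration–response curve. Aggregation followed by photoelectric aggregometry.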

[5] = target: T2, Thromboxane-A synthase (Rattus norvegicus); assay: Tested for in vitro inhibition of TxA synthase in rat whole blood at 1 uM; type: tissue-based

IC50 [1]	inhibition [2]	IC50 [3]	IC50 [4]	inhibition [5]	Structure (SMILES)
2390 nM	15%	> 1000 nM			O=C(O)CCCCO/N=C(\c1ccc(Br)cc1)C(Cc1ccccc1)n1ccnc1 (centres undefined)
3000 nM		50 nM			CCCCCC/C(=N\OCCCCC(=O)O)C(Cc1ccccc1)n1ccnc1 (centres undefined)
970 nM	26%	> 1000 nM			O=C(O)CCCCCO/N=C(/c1ccccc1)C(Cc1ccccc1)n1ccnc1 (centres undefined)
7500 nM	49%	> 1000 nM			CSc1ccc(/C(=N\OCCCCC(=O)O)C(Cc2ccccc2)n2ccnc2)cc1 (centres undefined)
20 nM		370 nM	300 nM		O=C(O)CCCCO/N=C(\C1CCCCC1)C(Cc1ccc(F)cc1)n1ccnc1 (centres undefined)
74500 nM		> 1000 nM		2%	O=C(O)CCCCCO/N=C(\Cn1ccnc1)c1ccccc1
> 100000 nM		> 1000 nM		24%	O=C(O)CCCCO/N=C(\Cn1ccnc1)c1cccnc1
> 100000 nM					O=C(O)/C=C/c1ccc(Cn2ccnc2)cc1 [OZAGREL]
30 nM		270 nM			O=C(O)CCCCO/N=C(\C1CCCCC1)C(Cc1cccc(F)c1)n1ccnc1 (centres undefined)
> 100000 nM		> 1000 nM		8%	O=C(O)CCCO/N=C(\Cn1ccnc1)C1CCCCC1
4160 nM		760 nM			CC(C)(CCCO/N=C(\c1ccccc1)C(Cc1ccccc1)n1ccnc1)C(=O)O (centres undefined)
1040 nM	47%	> 1000 nM			O=C(O)/C=C/CCCO/N=C(\c1ccccc1)C(Cc1ccccc1)n1ccnc1 (centres undefined)
1300 nM		430 nM			CCOC(=O)CCCCO/N=C(\C1CCCCC1)C(Cc1ccccc1)n1ccnc1 (centres undefined)
530 nM		60 nM	280 nM		O=C(O)CCCCO/N=C(/c1ccccc1)C(Cc1ccc(F)cc1)n1ccnc1 (centres undefined)
23400 nM		200 nM			C/C(=N\OCCCCC(=O)O)C(Cc1ccccc1)n1ccnc1 (centres undefined)
50 nM		900 nM			O=C(O)CCCCO/N=C(\C1CCCCC1)C(Cc1ccc(C(F)(F)F)cc1)n1ccnc1 (centres undefined)
49300 nM		> 1000 nM		44%	O=C(O)CCCO/N=C(/Cn1ccnc1)C1CCCCC1
40 nM		390 nM	210 nM		O=C(O)CCCCO/N=C(\c1ccccc1)C(Cc1ccc(F)cc1)n1ccnc1 (centres undefined)
70 nM		140 nM			Cc1ccc(CC(/C(=N/OCCCCC(=O)O)C2CCCCC2)n2ccnc2)cc1 (centres undefined)
230 nM		530 nM			CC(C)(CCO/N=C(\c1ccccc1)C(Cc1ccccc1)n1ccnc1)CC(=O)O (centres undefined)
> 100000 nM		> 1000 nM		17%	O=C(O)CCCO/N=C(\Cn1ccnc1)c1ccccc1
		> 100000 nM			O=C(O)Cc1ccc(CCNS(=O)(=O)c2ccc(Cl)cc2)cc1 [DALTROBAN]
27300 nM		640 nM			O=C(O)CCCCO/N=C(/Cn1ccnc1)C1CCCCC1
295000 nM		160 nM			CC(/C(=N\OCCCCC(=O)O)c1ccccc1)n1ccnc1 (centres undefined)
3280 nM		300 nM			O=C(O)CCCCO/N=C(\C1CCCCC1)C(Cc1ccccn1)n1ccnc1 (centres undefined)
14700 nM		170 nM			O=C(O)CCCCO/N=C(\Cn1ccnc1)c1ccccc1

IC50 [1]	inhibition [2]	IC50 [3]	IC50 [4]	inhibition [5]	Structure (SMILES)
21000 nM	12%	> 1000 nM			CS(=O)(=O)c1ccc(/C(=N\OCCCCC(=O)O)C(Cc2ccccc2)n2ccnc2)cc1 (centres undefined)
120 nM	26%	> 1000 nM			O=C(O)/C=C/CCO/N=C(\c1ccccc1)C(Cc1ccccc1)n1ccnc1 (centres undefined)
1900 nM	43%	> 1000 nM			O=C(O)CCCCO/N=C(\C1CCCCC1)C(CC1CCCCC1)n1ccnc1 (centres undefined)
880 nM	28%	> 1000 nM			O=C(O)COCCO/N=C(\c1ccccc1)C(Cc1ccccc1)n1ccnc1 (centres undefined)
73000 nM	37%	> 1000 nM			CC(/C(=N/OCCCCC(=O)O)c1ccccc1)n1ccnc1 (centres undefined)
19700 nM		360 nM			CCCCCC/C(Cn1ccnc1)=N\OCCCCC(=O)O
46200 nM		270 nM			O=C(O)CCCCO/N=C(/Cn1ccnc1)c1ccccc1
230 nM	32%	> 1000 nM			CS(=O)(=O)c1ccc(CC(/C(=N/OCCCCC(=O)O)C2CCCCC2)n2ccnc2)cc1 (centres undefined)
280 nM		100 nM			O=C(O)CCCCO/N=C(\C1CCCCC1)C(Cc1ccco1)n1ccnc1 (centres undefined)
170 nM		50 nM	370 nM		O=C(O)CCCCO/N=C(\c1ccccc1)C(Cc1ccccc1)n1ccnc1 (centres undefined)
12200 nM		40 nM			CCCCCC/C(Cn1ccnc1)=N/OCCCCC(=O)O
80 nM		60 nM	440 nM		O=C(O)CCCCO/N=C(\C1CCCCC1)C(Cc1ccccc1)n1ccnc1 (centres undefined)
520 nM		710 nM			O=C(CCCCO/N=C(\C1CCCCC1)C(Cc1ccccc1)n1ccnc1)NO (centres undefined)
140 nM		250 nM			O=C(O)CCCCO/N=C(/C1CCCCC1)C(Cc1cccc(F)c1)n1ccnc1 (centres undefined)
40 nM		890 nM			O=C(O)CCCCO/N=C(\c1ccccc1)C(Cc1ccc(Cl)cc1)n1ccnc1 (centres undefined)
70 nM		320 nM			COc1ccc(CC(/C(=N/OCCCCC(=O)O)C2CCCCC2)n2ccnc2)cc1 (centres undefined)
53100 nM		40 nM	2440 nM		O=C(O)CCCCO/N=C(\Cn1ccnc1)C1CCCCC1
1160 nM		20 nM	2100 nM		O=C(O)CCCCO/N=C(/c1ccccc1)C(Cc1ccccc1)n1ccnc1 (centres undefined)
23900 nM		> 1000 nM		19%	O=C(O)CCCCCO/N=C(\Cn1ccnc1)C1CCCCC1
970 nM		100 nM			O=C(O)CCCCO/N=C(/C1CCCCC1)C(Cc1ccccc1)n1ccnc1 (centres undefined)
300 nM		350 nM			O=C(O)CCCCO/N=C(\C1CCCCC1)C(Cc1ccccc1F)n1ccnc1 (centres undefined)
160 nM		1100 nM			O=C(O)CCCCCO/N=C(\c1ccccc1)C(Cc1ccccc1)n1ccnc1 (centres undefined)
190 nM		70 nM			O=C(O)CCCCO/N=C(\C1CCCCC1)C(Cc1cnccn1)n1ccnc1 (centres undefined)
170 nM		250 nM			O=C(O)CCCCO/N=C(/c1ccccc1)C(Cc1ccc(Cl)cc1)n1ccnc1 (centres undefined)
2100 nM		30 nM	3300 nM		O=C(O)CCCCO/N=C(/c1cccnc1)c1cccc(C(F)(F)F)c1 [RIDOGREL]
